“And” between values parts separate entries of the source, which are not always exact repeats. Equal entries are not always repeated.

The record followed here is ChEMBL document CHEMBL1124006, “Synthesis and cognition activating properties of some mono- and bicyclic lactam derivatives” (1988).

Assay [1] deals with Rattus norvegicus. Nature of the assay: Effect of lactam derivative on retention in one-trial passive avoidance test in rats tested at equimolar doses to 100 mg/kg ip of piracetam. The assay is classed as functional, organism-based. Also noted: dose 100 mg/kg. The conditions noted are these: at 100 mg/kg. A digest of the protocol:
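Male Sprague-Dawley rats, 250-300 g, 8 per group, dosed ip twice for 2 days, equimolar to 100 mg/kg piracetam. Trained to avoid dark compartment, 720 μA footshock for 15 s; retested 24 h later with grid off. Rats avoiding dark side 0.2-3 min counted as remembering; percent retention.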

Assay [2] deals with Rattus norvegicus. Nature of the assay: Retention time was measured at equimolar doses to 100 mg/kg ip of piracetam. The assay is classed as functional, organism-based. Also noted: dose 100 mg/kg. A digest of the protocol: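 Male Sprague-Dawley rats, 8 per group, ip twice for 2 days, equimolar to 100 mg/kg piracetam. Footshock 720 μA, 15 s; retest 24 h later. For remembering rats, retention time T = T' − T0, light-compartment time at retest minus time at acquisition; mean ± SD, t test.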

Assay [3] concerns Mus musculus. Nature of the assay: Exploratory activity in hole board at the dose of 500 mg/kg lactum derivatives on mice. The class given is functional. In a few lines:
(§1)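 Swiss inbred mice (male and female, 22 ± 2 g), 10 per dose (5 of each sex), given ip in 1% Tween 80; controls got vehicle only. Boissier–Simon hole board with infrared detection: total holes explored per animal in 5 min, mean ± SD. t test vs vehicle.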

Assay [4] concerns Mus musculus. Nature of the assay: Maximal Electroshock seizure (% of animals without seizures) at the dose of 1000 mg/kg lactam derivatives on mice. The assay is classed as functional. In a few lines: (§2)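 Swiss mice of both sexes, 10 per dose, ip in 1% Tween 80. Maximal electroshock set to kill 50% of controls (60 mA, 0.4 s, 0.6 ms pulse width). Mice without seizures counted as protected; percent protected.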
(In general: The maximal electroshock test induces tonic seizures with an electrical stimulus.)

Assay [5] relates to Mus musculus. Nature of the assay: Spontaneous motor activity in open field at the dose of 500 mg/kg on mice. The assay is classed as functional. A digest of the protocol:
(§3)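 Open-field activity in male and female Swiss mice (22 ± 2 g, 10 per dose), compound given ip in 1% Tween 80 with vehicle-only controls. Tested 15 min after injection: total movements per animal in 5 min, mean ± SD; t test vs vehicle.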

The test system of assay [6] is Mus musculus. Nature of the assay: Spontaneous motor activity in open field at the dose of 1000 mg/kg on mice. The assay is classed as functional. In a few lines:
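Swiss mice, male and female, 22 ± 2 g, 10 per dose (5 each sex). Dosed ip in 1% Tween 80, doses up to 1000 mg/kg. Open field 15 min after injection; total movements in 5 min; mean ± SD, t test.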

For assay [7], the system named is Mus musculus. Nature of the assay: Motor coordination in rotarod test performed (total number of falls in 3 min) at the dose of 1000 mg/kg lactam derivatives on mice. The assay is classed as functional. In a few lines: (§4)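 Rota-rod motor coordination in Swiss mice (10 per dose, sexes mixed, 22 ± 2 g), dosed ip in 1% Tween 80 against vehicle controls. Falls counted per animal, mean ± SD; t test vs vehicle. The table footer gives 3 min and the method gives a 100 s observation period.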

The subject of assay [8] is Mus musculus. Nature of the assay: Exploratory activity in hole board at the dose of 1000 mg/kg lactam derivatives on mice. The class given is functional. A digest of the protocol: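 Swiss mice of both sexes, 22 ± 2 g, 10 per dose, ip in 1% Tween 80. Hole board (Boissier and Simon); holes explored in 5 min counted by infrared device; mean ± SD.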
Assay [9] relates to Mus musculus. Nature of the assay: Maximal Electroshock seizure (% of animals without seizures) at the dose of 500 mg/kg lactam derivatives on mice. The assay is classed as functional. A digest of the protocol:
(§5)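 Swiss mice (5 male, 5 female per dose, 22 ± 2 g) dosed ip in 1% Tween 80, with vehicle controls. Maximal electroshock set to kill 50% of controls: 60 mA, 0.4 s shock, 0.6 ms pulse width. Read-out: percent of animals without seizures.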

For assay [10], the system named is Mus musculus. Nature of the assay: Traction test (times in seconds on the horizontal wire with forelegs) performed at the dose of 500 mg/kg lactam derivatives on mice. The class given is functional. A digest of the protocol: (§6)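 Boissier–Simon traction test in Swiss mice (5 male plus 5 female per dose, 22 ± 2 g), dosed ip in 1% Tween 80, with vehicle controls. Read-out: time in seconds each mouse stays hanging by its forelegs on a horizontal wire, mean ± SD; t test vs vehicle.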

For assay [11], the system named is Mus musculus. Nature of the assay: Traction test (times in seconds on the horizontal wire with forelegs) performed at the dose of 1000 mg/kg lactam derivatives on mice. The class given is functional. A digest of the protocol: as §6
For assay [12], the system named is Mus musculus. Nature of the assay: Motor coordination in rotarod test performed (total number of falls in 3 min) at the dose of 500 mg/kg lactam derivatives on mice. The class given is functional. A digest of the protocol:
as §4
In general terms: Falling from the rotarod earlier than controls is read as motor impairment.

Assay [13] deals with Rattus norvegicus. Nature of the assay: Effect of tested at dose of 100 mg/kg in the water- maze test (day 3). The assay is classed as functional. In a few lines: (§7)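 Male Sprague-Dawley rats, 250-300 g, 10 per group; day 1 selects rats unable to leave the water maze within 5 min. Drug dosed ip twice daily on days 2-4, equimolar to 100 mg/kg piracetam. On day 5, two doses 30 min apart, then transtemporal ECS (60 mA/0.2 s). Mazes run 15, 60, 240 min after shock. Errors (reversals plus wrong entrances) and exit time recorded; mean ± SD, t test.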

Assay [14] concerns Rattus norvegicus. Nature of the assay: Effect of tested at dose of 100 mg/kg in the water- maze test (day 1). The assay is classed as functional. In a few lines:
as §7

Assay [15] concerns Mus musculus. Nature of the assay: Maximal Electroshock seizure (% of animals without seizures) at the dose of 1000 mg/kg on mice. The assay is classed as functional. In a few lines: as §2
Assay [16] relates to Rattus norvegicus. Nature of the assay: Effect of lactam derivatives tested at dose of 100 mg/kg in the water- maze test (day 2). The assay is classed as functional. In a few lines:
as §7

The subject of assay [17] is Mus musculus. Nature of the assay: Motor coordination in rotarod test performed (total number of falls in 3 min) at the dose of 1000 mg/kg on mice. The class given is functional.
The subject of assay [18] is Mus musculus. Nature of the assay: Traction test (times in seconds on the horizontal wire with forelegs) performed at the dose of 1000 mg/kg on mice. The assay is classed as functional. A digest of the protocol: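 Swiss mice of both sexes, 10 per dose, ip in 1% Tween 80. Boissier and Simon traction test; time spent hanging by forelegs on a horizontal wire, in seconds; mean ± SD.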

Assay [19] concerns Rattus norvegicus. Nature of the assay: Effect of lactam derivatives tested at dose of 100 mg/kg in the water- maze test (day 1). The class given is functional. A digest of the protocol:
as §7

The test system of assay [20] is Rattus norvegicus. Nature of the assay: Effect of tested at dose of 100 mg/kg in the water- maze test (day 2). The class given is functional. A digest of the protocol: as §7
Assay [21] relates to Rattus norvegicus. Nature of the assay: Effect of tested at dose ofv 100 mg/kg in the water- maze test (day 2). The assay is classed as functional. In a few lines:
as §7

Assay [22] relates to Rattus norvegicus. Nature of the assay: Effect of tested at dose of 100 mg/kg in the water- maze test after 15 minutes (day 4). The assay is classed as functional. In a few lines:
as §7

The subject of assay [23] is Rattus norvegicus. Nature of the assay: Effect of tested at dose of 100 mg/kg in the water- maze test after 30 minutes (day 4). The assay is classed as functional.
Assay [24] has as its system Rattus norvegicus. Nature of the assay: Effect of tested at dose of 100 mg/kg in the water- maze test after 60 minutes (day 4). The class given is functional. In a few lines: as §7
Assay [25] deals with Mus musculus. Nature of the assay: Exploratory activity in hole board at the dose of 1000 mg/kg on mice (statistical significance test). The class given is functional. In a few lines:
as §1

In assay [26] the test system is Mus musculus. Nature of the assay: Motor coordination in rotarod test performed (total number of falls in 3 min) at the dose of 1000 mg/kg on mice (statistical significance test). The class given is functional. A digest of the protocol:
as §4

Assay [27] concerns Mus musculus. Nature of the assay: Maximal Electroshock seizure (% of animals without seizures) at the dose of 500 mg/kg on mice. The assay is classed as functional. A digest of the protocol:
as §5

Assay [28] relates to Mus musculus. Nature of the assay: Traction test (times in seconds on the horizontal wire with forelegs) performed at the dose of 500 mg/kg on mice (statistical significance test). The assay is classed as functional. A digest of the protocol:
as §6

Assay [29] has as its system Mus musculus. Nature of the assay: Traction test (times in seconds on the horizontal wire with forelegs) performed at the dose of 1000 mg/kg on mice (statistical significance test). The class given is functional. In a few lines:
as §6

In assay [30] the test system is Mus musculus. Nature of the assay: Motor coordination in rotarod test performed (total number of falls in 3 min) at the dose of 500 mg/kg on mice. The assay is classed as functional. In a few lines:
as §4

In assay [31] the test system is Mus musculus. Nature of the assay: Spontaneous motor activity in open field at the dose of 1000 mg/kg on mice (statistical significance test). The class given is functional. In a few lines:
as §3

For the compound `CCOC(=O)C1CNC(=O)CC1C(=O)OCC` (stereo in doubt; 5) [listing 1 of 2 here], the Retention in the assay with Rattus norvegicus [1] came to 100%. The same compound registered a Retention time in the assay on Rattus norvegicus [2] of 47.2 s.
For `CCOC(=O)C1CNC(=O)CC1C(=O)OCC` (stereo in doubt; 4) [listing 1 of 2 here], in that order: 100% and 44.2 s.
In the case of `CCOC(=O)C1CNC(=O)CC1C(=O)OCC` (stereo in doubt; 4) [listing 2 of 2 here], the Activity with Mus musculus [3] worked out at 20.4; in the assay with Mus musculus [4], 0%; with Mus musculus [5], 3410.5; in the assay with Mus musculus [6] it was 2522; with Mus musculus [7], 3.3; in the assay on Mus musculus [8], 20. For the same compound, the Activity with Mus musculus [9] is given as 0%; in the assay on Mus musculus [10], 75.8; in the assay on Mus musculus [11], 112.8; in the assay on Mus musculus [12], 1.
Consider `NC(=O)CN1CCCC1=O` [PIRACETAM], for which the No. of errors in the assay on Rattus norvegicus [13] was 3.5 and 5; in the assay with Rattus norvegicus [14], 7.6 and 9.1; in the assay with Rattus norvegicus [16], 7.2 and 8.1; in the assay on Rattus norvegicus [22] it was 3.2; in the assay on Rattus norvegicus [23], 2.1; with Rattus norvegicus [24], 3.6. The Speed of performance in the assay on Rattus norvegicus [13] is 249 and 250.1; in the assay on Rattus norvegicus [19], 272.2 and 265; with Rattus norvegicus [20], 291.5; with Rattus norvegicus [21] it was 282.7; in the assay on Rattus norvegicus [22] it was 251; with Rattus norvegicus [23] it was 235.7. Further, in the assay on Rattus norvegicus [24], the Speed of performance is 197.6. In addition, the Activity came to 0% in the assay with Mus musculus [15]; 3764.3 in the assay on Mus musculus [6]; 1.7 in the assay with Mus musculus [17]; 79.9 in the assay on Mus musculus [18]; 19.6 in the assay on Mus musculus [8]. The same compound displayed a Retention in the assay with Rattus norvegicus [1] of 100%. In the assay with Rattus norvegicus [2], this compound yielded a Retention time of 43.2 s.
For `CCOC(=O)C1CNC(=O)CC1C(=O)OCC` (stereo in doubt; 5) [listing 2 of 2 here], the Activity came to 8.9% in the assay on Mus musculus [25]; 16.4 in the assay on Mus musculus [26]; 3025.2 with Mus musculus [5]; 40% with Mus musculus [15]; 0% with Mus musculus [27]; 65.1 in the assay on Mus musculus [28]. Besides, the figures for the Activity with Mus musculus [29], in the assay with Mus musculus [30] and with Mus musculus [31] were under 7, 0.8 and 782, respectively.
